ChEMBL document CHEMBL1275537, “In vitro activities of tigecycline and 10 other antimicrobials against nonpigmented rapidly growing mycobacteria” (2008)
Converted amounts (≈) assume the structure as drawn.

Experiments:
Format in all cases: functional
[1] = test system: Mycobacteroides abscessus; assay: Antibacterial activity against nonpigmented rapidly growing Mycobacterium abscessus after 3 days by broth microdilution method; conditions: 72 h
Summary of the method: (§1)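 MIC by broth microdilution. Strains are collection strains and clinical isolates, grown on 5% sheep blood tryptic soy agar at 35°C for 4 days in room air. Inoculum is made straight from the blood agar plates in cation-supplemented Mueller-Hinton broth with 0.02% Tween 80. Doubling dilutions run 64 to 0.03 µg/ml. Plates are incubated at 30°C in room air and read at 3 days. E. coli ATCC 25922, S. aureus ATCC 29213 and E. faecalis ATCC 29212 serve as controls. MIC50 and MIC90 are given where ≥10 strains were tested, otherwise the range.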

[2] = test system: Mycobacteroides chelonae; assay: Antibacterial activity against nonpigmented rapidly growing Mycobacterium chelonae after 3 days by broth microdilution method; conditions: 72 h; summary of the method: as §1
[3] = test system: Mycolicibacterium peregrinum; assay: Antibacterial activity against nonpigmented rapidly growing Mycobacterium peregrinum after 3 days by broth microdilution method; conditions: 72 h; summary of the method: as §1
[4] = test system: Mycolicibacterium fortuitum; assay: Antibacterial activity against nonpigmented rapidly growing Mycobacterium fortuitum after 3 days by broth microdilution method; conditions: 72 h; summary of the method: as §1
[5] = test system: Mycobacterium mucogenicum; assay: Antibacterial activity against nonpigmented rapidly growing Mycobacterium mucogenicum after 3 days by broth microdilution method; conditions: Mycolicibacterium mucogenicum, 72 h; summary of the method: as §1
[6] = test system: Mycolicibacterium mageritense; assay: Antibacterial activity against nonpigmented rapidly growing Mycobacterium mageritense after 3 days by broth microdilution method; conditions: 72 h; summary of the method: as §1
[7] = test system: Mycobacterium alvei; assay: Antibacterial activity against nonpigmented rapidly growing Mycobacterium alvei after 3 days by broth microdilution method; conditions: Mycolicibacterium alvei, 72 h; summary of the method: as §1
[8] = test system: Mycolicibacterium smegmatis; assay: Antibacterial activity against nonpigmented rapidly growing Mycobacterium smegmatis after 3 days by broth microdilution method; conditions: 72 h; summary of the method: as §1
[9] = test system: Mycobacterium porcinum; assay: Antibacterial activity against nonpigmented rapidly growing Mycobacterium porcinum after 3 days by broth microdilution method; conditions: Mycolicibacterium porcinum, 72 h; summary of the method: as §1
[10] = test system: Mycobacterium septicum; assay: Antibacterial activity against nonpigmented rapidly growing Mycobacterium septicum after 3 days by broth microdilution method; conditions: Mycolicibacterium septicum, 72 h; summary of the method: as §1
[11] = test system: Mycobacterium wolinskyi; assay: Antibacterial activity against nonpigmented rapidly growing Mycobacterium wolinskyi after 3 days by broth microdilution method; conditions: Mycolicibacterium wolinskyi, 72 h; summary of the method: as §1

Row | Structure (SMILES) | MIC50 [1] | MIC90 [1] | MIC50 [2] | MIC90 [2] | MIC50 [3] | MIC90 [3] | MIC50 [4] | MIC90 [4] | MIC [5] | MIC [6] | MIC [7] | MIC [8] | MIC [9] | MIC [10] | MIC [11]
1 | C[C@H]1c2cccc(O)c2C(=O)C2=C(O)[C@]3(O)C(=O)C(C(N)=O)=C(O)[C@@H](N(C)C)[C@@H]3[C@@H](O)[C@@H]21.O [DOXYCYCLINE] | > 64 µg/mL | > 64 µg/mL | 8 µg/mL | 64 µg/mL | 8 µg/mL | 32 µg/mL | 4 µg/mL | 64 µg/mL | ≤ 0.03 µg/mL | ≤ 0.03 µg/mL | ≤ 0.03 µg/mL | ≤ 0.03 µg/mL | 8 µg/mL | 32 µg/mL | 0.25 µg/mL
2 | O=C(O)c1cn(C2CC2)c2cc(N3CCNCC3)c(F)cc2c1=O [CIPROFLOXACIN] | 2 µg/mL (≈ 6.04 µM) | 8 µg/mL (≈ 24.1 µM) | 0.12 µg/mL (≈ 0.362 µM) | 2 µg/mL (≈ 6.04 µM) | ≤ 0.03 µg/mL | 0.06 µg/mL (≈ 0.181 µM) | ≤ 0.03 µg/mL | 0.12 µg/mL (≈ 0.362 µM) | ≤ 0.03 µg/mL | ≤ 0.03 µg/mL | ≤ 0.03 µg/mL | 0.12 µg/mL (≈ 0.362 µM) | ≤ 0.03 µg/mL | 0.12 µg/mL (≈ 0.362 µM) | 0.25 µg/mL (≈ 0.754 µM)
3 | CN(C)c1cc(NC(=O)CNC(C)(C)C)c(O)c2c1C[C@H]1C[C@H]3[C@H](N(C)C)C(O)=C(C(N)=O)C(=O)[C@@]3(O)C(O)=C1C2=O [TIGECYCLINE] | 0.06 µg/mL (≈ 0.102 µM) | 0.5 µg/mL (≈ 0.854 µM) | 0.12 µg/mL (≈ 0.205 µM) | 0.5 µg/mL (≈ 0.854 µM) | 0.06 µg/mL (≈ 0.102 µM) | 0.06 µg/mL (≈ 0.102 µM) | ≤ 0.03 µg/mL | 0.25 µg/mL (≈ 0.427 µM) | ≤ 0.03 µg/mL | ≤ 0.03 µg/mL | ≤ 0.03 µg/mL | ≤ 0.03 µg/mL | 0.06 µg/mL (≈ 0.102 µM) | ≤ 0.03 µg/mL | 0.12 µg/mL (≈ 0.205 µM)
4 | NCC[C@H](O)C(=O)N[C@@H]1C[C@H](N)[C@@H](O[C@H]2O[C@H](CN)[C@@H](O)[C@H](O)[C@H]2O)[C@H](O)[C@H]1O[C@H]1O[C@H](CO)[C@@H](O)[C@H](N)[C@H]1O [AMIKACIN] | 2 µg/mL (≈ 3.42 µM) | 8 µg/mL (≈ 13.7 µM) | 1 µg/mL (≈ 1.71 µM) | 16 µg/mL (≈ 27.3 µM) | 0.5 µg/mL (≈ 0.854 µM) | 1 µg/mL (≈ 1.71 µM) | 1 µg/mL (≈ 1.71 µM) | 2 µg/mL (≈ 3.42 µM) | 0.25 µg/mL (≈ 0.427 µM) | 0.5 µg/mL (≈ 0.854 µM) | ≤ 0.5 µg/mL | ≤ 0.03 µg/mL | 0.25 µg/mL (≈ 0.427 µM) | 1 µg/mL (≈ 1.71 µM) | 1 µg/mL (≈ 1.71 µM)
5 | CO[C@@]1(NC(=O)Cc2cccs2)C(=O)N2C(C(=O)O)=C(COC(N)=O)CS[C@@H]21 [CEFOXITIN] |  |  |  |  |  |  |  |  | 0.5 µg/mL (≈ 1.17 µM) | 1 µg/mL (≈ 2.34 µM) | 2 µg/mL (≈ 4.68 µM) | 1 µg/mL (≈ 2.34 µM) | 2 µg/mL (≈ 4.68 µM) | 32 µg/mL (≈ 74.9 µM) | 1 µg/mL (≈ 2.34 µM)
